Among the data in ChEMBL document CHEMBL4052675, “Synthesis, biological evaluation and molecular modeling of imidazo[1,2-a]pyridine derivatives as potent antitubulin agents” (Bioorg Med Chem, 2017) are IC50 values, retold here.

The test system of one experiment is SMMC-7721. The experiment is described as follows: Cytotoxicity against human SMMC7721 cells after 72 hrs by MTT assay. The experiment is classed as functional, cell-based. To be noted: SMMC-7721, 72 h. In a few lines:
(§1)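 Cells grown in MEM with 10% FBS; about 4×10^3 cells per well, preincubated 24 h at 37 °C in 5% CO₂, then exposed to compounds for 72 h. MTT at a […] added for 4 h at 37 °C. Formazan dissolved in DMSO; absorbance read at 492 nm against 630 nm reference. Three runs per line; IC50 reported as mean ± SD.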
A general note: Tetrazolium assays rely on reduction of a dye to a coloured formazan, in cell work by metabolically active cells.
`COc1ccc(-c2cc(-c3ccc(F)cc3)n3c(CN4CCOCC4)cnc3c2C#N)c(OC)c1OC`: the IC50 worked out at 4030 nM.
Compound `CCN(CC)Cc1cn2c(-c3c[nH]c4ccccc34)cc(-c3ccc(F)cc3F)c(C#N)c2n1` registered an IC50 of 1920 nM.
Compound `COc1cc(-c2cc(-c3ccc(F)cc3F)n3c(CN(C)C)cnc3c2C#N)cc(OC)c1OC` gave an IC50 of 62500 nM.
Same read-out and setting: the figure for `N#Cc1c(-c2ccc(F)cc2F)cc(-c2c[nH]c3ccccc23)n2cc(CN3CCOCC3)nc12` is 12800 nM; for `COc1ccc(-c2cc(-c3ccc(F)cc3F)n3c(CN4CCOCC4)cnc3c2C#N)c(OC)c1OC` it is 3200 nM.
The compound `N#Cc1c(-c2ccc(F)cc2F)cc(-c2c[nH]c3ccccc23)n2cc(CNC3CC3)nc12` had an IC50 of 6800 nM.
Same read-out and setting: the figure for `CN(C)Cc1cn2c(-c3c[nH]c4ccccc34)cc(-c3ccc(F)cc3F)c(C#N)c2n1` is 5300 nM; for `CNCc1cnc2c(C#N)c(-c3ccc(OC)c(OC)c3OC)cc(-c3ccc(F)cc3)n12` it is 4420 nM; for `COc1ccc(-c2cc(-c3ccc(F)cc3)n3c(CN4CCCC4)cnc3c2C#N)c(OC)c1OC` it is 5120 nM.
The same measure, in the same setting: the figure for `CCN(CC)Cc1cnc2c(C#N)c(-c3cc(OC)c(OC)c(OC)c3)cc(-c3ccc(F)cc3F)n12` is greater than 100000 nM.
Still for that read-out and setting: the figure for `COc1ccc(-c2cc(-c3ccc(F)cc3F)n3c(CN4CCC(C)CC4)cnc3c2C#N)c(OC)c1OC` is 3480 nM; for `CN1CCN(Cc2cn3c(-c4c[nH]c5ccccc45)cc(-c4ccc(F)cc4F)c(C#N)c3n2)CC1` it is 3820 nM.
The compound `CC1CCN(Cc2cn3c(-c4c[nH]c5ccccc45)cc(-c4ccc(F)cc4F)c(C#N)c3n2)CC1` displayed an IC50 of 3550 nM.

A further experiment deals with HT-29. Put plainly: Cytotoxicity against human HT-29 cells after 72 hrs by MTT assay. To be noted: HT-29, 72 h. It is filed as functional, cell-based. The gist of the method:
as §1
`COc1ccc(-c2cc(-c3ccc(F)cc3)n3c(CN4CCOCC4)cnc3c2C#N)c(OC)c1OC` showed an IC50 of 1030 nM. In other words, the single-digit micromolar range.
In turn, `CCN(CC)Cc1cn2c(-c3c[nH]c4ccccc34)cc(-c3ccc(F)cc3F)c(C#N)c2n1` registered an IC50 of 20 nM.
Turning to `COc1cc(-c2cc(-c3ccc(F)cc3F)n3c(CN(C)C)cnc3c2C#N)cc(OC)c1OC`, the IC50 amounted to 360 nM.
Still for that read-out and setting: under `N#Cc1c(-c2ccc(F)cc2F)cc(-c2c[nH]c3ccccc23)n2cc(CN3CCOCC3)nc12` stands 2700 nM.
Same read-out and setting: under `COc1ccc(-c2cc(-c3ccc(F)cc3F)n3c(CN4CCOCC4)cnc3c2C#N)c(OC)c1OC` stands 470 nM; under `N#Cc1c(-c2ccc(F)cc2F)cc(-c2c[nH]c3ccccc23)n2cc(CNC3CC3)nc12`, 40 nM; under `CN(C)Cc1cn2c(-c3c[nH]c4ccccc34)cc(-c3ccc(F)cc3F)c(C#N)c2n1`, 60 nM.
The same measure, in the same setting: the figure for `CNCc1cnc2c(C#N)c(-c3ccc(OC)c(OC)c3OC)cc(-c3ccc(F)cc3)n12` is 830 nM; for `COc1ccc(-c2cc(-c3ccc(F)cc3)n3c(CN4CCCC4)cnc3c2C#N)c(OC)c1OC` it is 1950 nM; for `CCN(CC)Cc1cnc2c(C#N)c(-c3cc(OC)c(OC)c(OC)c3)cc(-c3ccc(F)cc3F)n12` it is 3510 nM.
Turning to `COc1ccc(-c2cc(-c3ccc(F)cc3F)n3c(CN4CCC(C)CC4)cnc3c2C#N)c(OC)c1OC`, the IC50 was 140 nM.
With `CN1CCN(Cc2cn3c(-c4c[nH]c5ccccc45)cc(-c4ccc(F)cc4F)c(C#N)c3n2)CC1`, half-maximal inhibition (IC50) was put at 110 nM.
The same measure, in the same setting: the figure for `CC1CCN(Cc2cn3c(-c4c[nH]c5ccccc45)cc(-c4ccc(F)cc4F)c(C#N)c3n2)CC1` is 10 nM.

The next experiment relates to A549. The experiment is described as follows: Cytotoxicity against human A549 cells after 72 hrs by MTT assay. To be noted: A549, 72 h. It is filed as functional, cell-based. The gist of the method: as §1
For the compound `COc1ccc(-c2cc(-c3ccc(F)cc3)n3c(CN4CCOCC4)cnc3c2C#N)c(OC)c1OC`, the IC50 came out at 3560 nM. This counts as single-digit micromolar.
`CCN(CC)Cc1cn2c(-c3c[nH]c4ccccc34)cc(-c3ccc(F)cc3F)c(C#N)c2n1` displayed an IC50 of 80 nM. This IC50 is about 44-fold lower than that of the compound before.
As to `COc1cc(-c2cc(-c3ccc(F)cc3F)n3c(CN(C)C)cnc3c2C#N)cc(OC)c1OC`, the IC50 came to 31000 nM.
Same read-out and setting: under `N#Cc1c(-c2ccc(F)cc2F)cc(-c2c[nH]c3ccccc23)n2cc(CN3CCOCC3)nc12` stands 3330 nM; under `COc1ccc(-c2cc(-c3ccc(F)cc3F)n3c(CN4CCOCC4)cnc3c2C#N)c(OC)c1OC`, 1150 nM.
Same read-out and setting: the figure for `N#Cc1c(-c2ccc(F)cc2F)cc(-c2c[nH]c3ccccc23)n2cc(CNC3CC3)nc12` is 9660 nM.
Same read-out and setting: under `CN(C)Cc1cn2c(-c3c[nH]c4ccccc34)cc(-c3ccc(F)cc3F)c(C#N)c2n1` stands 1120 nM; under `CNCc1cnc2c(C#N)c(-c3ccc(OC)c(OC)c3OC)cc(-c3ccc(F)cc3)n12`, 710 nM; under `COc1ccc(-c2cc(-c3ccc(F)cc3)n3c(CN4CCCC4)cnc3c2C#N)c(OC)c1OC`, 1330 nM.
`CCN(CC)Cc1cnc2c(C#N)c(-c3cc(OC)c(OC)c(OC)c3)cc(-c3ccc(F)cc3F)n12`: the IC50 was greater than 100000 nM.
For `COc1ccc(-c2cc(-c3ccc(F)cc3F)n3c(CN4CCC(C)CC4)cnc3c2C#N)c(OC)c1OC`, the IC50 is 1460 nM.
On the same count and under the same terms, the figure for `CN1CCN(Cc2cn3c(-c4c[nH]c5ccccc45)cc(-c4ccc(F)cc4F)c(C#N)c3n2)CC1` is 920 nM; for `CC1CCN(Cc2cn3c(-c4c[nH]c5ccccc45)cc(-c4ccc(F)cc4F)c(C#N)c3n2)CC1` it is 3640 nM.

The test system of another experiment is NCI-H460. Put plainly: Cytotoxicity against human NCI-H460 cells after 72 hrs by MTT assay. It is filed as functional, cell-based. The conditions noted are these: NCI-H460, 72 h. In a few lines: as §1
Compound `COc1ccc(-c2cc(-c3ccc(F)cc3)n3c(CN4CCOCC4)cnc3c2C#N)c(OC)c1OC` registered an IC50 of 9750 nM.
Consider `CCN(CC)Cc1cn2c(-c3c[nH]c4ccccc34)cc(-c3ccc(F)cc3F)c(C#N)c2n1`, for which the IC50 turned out to be 110 nM.
Still for that read-out and setting: the figure for `COc1cc(-c2cc(-c3ccc(F)cc3F)n3c(CN(C)C)cnc3c2C#N)cc(OC)c1OC` is 670 nM; for `N#Cc1c(-c2ccc(F)cc2F)cc(-c2c[nH]c3ccccc23)n2cc(CN3CCOCC3)nc12` it is 190 nM; for `COc1ccc(-c2cc(-c3ccc(F)cc3F)n3c(CN4CCOCC4)cnc3c2C#N)c(OC)c1OC` it is 80 nM.
Same read-out and setting: the figure for `N#Cc1c(-c2ccc(F)cc2F)cc(-c2c[nH]c3ccccc23)n2cc(CNC3CC3)nc12` is 280 nM; for `CN(C)Cc1cn2c(-c3c[nH]c4ccccc34)cc(-c3ccc(F)cc3F)c(C#N)c2n1` it is 190 nM; for `CNCc1cnc2c(C#N)c(-c3ccc(OC)c(OC)c3OC)cc(-c3ccc(F)cc3)n12` it is 1880 nM.
On to `COc1ccc(-c2cc(-c3ccc(F)cc3)n3c(CN4CCCC4)cnc3c2C#N)c(OC)c1OC`, for which the IC50 was found to be 15600 nM.
`CCN(CC)Cc1cnc2c(C#N)c(-c3cc(OC)c(OC)c(OC)c3)cc(-c3ccc(F)cc3F)n12` showed an IC50 of 760 nM.
For the compound `COc1ccc(-c2cc(-c3ccc(F)cc3F)n3c(CN4CCC(C)CC4)cnc3c2C#N)c(OC)c1OC`, the IC50 was 60 nM. This IC50 is about 13-fold lower than that of the compound before.
With `CN1CCN(Cc2cn3c(-c4c[nH]c5ccccc45)cc(-c4ccc(F)cc4F)c(C#N)c3n2)CC1`, the IC50 was determined as 170 nM.
`CC1CCN(Cc2cn3c(-c4c[nH]c5ccccc45)cc(-c4ccc(F)cc4F)c(C#N)c3n2)CC1`: half-maximal inhibition (IC50) required 200 nM.

Another experiment deals with MKN-45. Put plainly: Cytotoxicity against human MKN45 cells after 72 hrs by MTT assay. The experiment is classed as functional, cell-based. To be noted: MKN-45, 72 h. In a few lines: as §1
As to `COc1ccc(-c2cc(-c3ccc(F)cc3)n3c(CN4CCOCC4)cnc3c2C#N)c(OC)c1OC`, 10500 nM corresponded to half-maximal inhibition (IC50).
Still for that read-out and setting: under `CCN(CC)Cc1cn2c(-c3c[nH]c4ccccc34)cc(-c3ccc(F)cc3F)c(C#N)c2n1` stands 3220 nM; under `COc1cc(-c2cc(-c3ccc(F)cc3F)n3c(CN(C)C)cnc3c2C#N)cc(OC)c1OC`, 14000 nM.
The same measure, in the same setting: under `N#Cc1c(-c2ccc(F)cc2F)cc(-c2c[nH]c3ccccc23)n2cc(CN3CCOCC3)nc12` stands 7860 nM.
Still for that read-out and setting: under `COc1ccc(-c2cc(-c3ccc(F)cc3F)n3c(CN4CCOCC4)cnc3c2C#N)c(OC)c1OC` stands 2380 nM; under `N#Cc1c(-c2ccc(F)cc2F)cc(-c2c[nH]c3ccccc23)n2cc(CNC3CC3)nc12`, 3680 nM; under `CN(C)Cc1cn2c(-c3c[nH]c4ccccc34)cc(-c3ccc(F)cc3F)c(C#N)c2n1`, 1340 nM.
As for `CNCc1cnc2c(C#N)c(-c3ccc(OC)c(OC)c3OC)cc(-c3ccc(F)cc3)n12`, the IC50 was 3040 nM. This IC50 lies about 2.3-fold higher than the previous one.
`COc1ccc(-c2cc(-c3ccc(F)cc3)n3c(CN4CCCC4)cnc3c2C#N)c(OC)c1OC` had an IC50 of 5840 nM.
Still for that read-out and setting: the figure for `CCN(CC)Cc1cnc2c(C#N)c(-c3cc(OC)c(OC)c(OC)c3)cc(-c3ccc(F)cc3F)n12` is 40600 nM; for `COc1ccc(-c2cc(-c3ccc(F)cc3F)n3c(CN4CCC(C)CC4)cnc3c2C#N)c(OC)c1OC` it is 1680 nM.
Same read-out and setting: under `CN1CCN(Cc2cn3c(-c4c[nH]c5ccccc45)cc(-c4ccc(F)cc4F)c(C#N)c3n2)CC1` stands 2710 nM.
As for `CC1CCN(Cc2cn3c(-c4c[nH]c5ccccc45)cc(-c4ccc(F)cc4F)c(C#N)c3n2)CC1`, the 50% inhibitory concentration (IC50) came to 2620 nM.

What is called IC50 is the point on the concentration scale where inhibition reaches its midpoint. Lower therefore signals inhibition by little substance.
